# Screening data deposited in PubChem by several laboratories.
# Shown are actives, neighbours in structure and some others; about 1.5% of the full set was active somewhere.
# CRFBP-R2 block: blocks CRF-induced signaling of the CRF-BP/CRF-R2 complex. 0.59% of 350,000 active. inhibition, % at 11.8 µM. HEK293 CRF-R2/CRF-BP, CRF-induced calcium fluorescence;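 active = inhibition of the ligand-induced calcium signal above about 50% at the single tested concentration, limit read from the data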
# PKA-R2B act: activates the human PKA-R2B holoenzyme complex; P22694+P31323; PKA-R2B holoenzyme dissociation, Cy5-IP20 fluorescence polarization; R2B truncated from residue 108, S112A mutant; 0% DMSO only, 100% 113 µM cGMP; activation, % at 11.4 µM; 0.079% of 340,000 active;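 active = activation above a cutoff set at the mean over all compounds plus 3 SD, cut at about 18% in these data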;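 note: higher means more holoenzyme dissociation and a rise in polarization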
# Target sequence (P31323 whole entry, looked up, other chains not shown, the tested form may be a part): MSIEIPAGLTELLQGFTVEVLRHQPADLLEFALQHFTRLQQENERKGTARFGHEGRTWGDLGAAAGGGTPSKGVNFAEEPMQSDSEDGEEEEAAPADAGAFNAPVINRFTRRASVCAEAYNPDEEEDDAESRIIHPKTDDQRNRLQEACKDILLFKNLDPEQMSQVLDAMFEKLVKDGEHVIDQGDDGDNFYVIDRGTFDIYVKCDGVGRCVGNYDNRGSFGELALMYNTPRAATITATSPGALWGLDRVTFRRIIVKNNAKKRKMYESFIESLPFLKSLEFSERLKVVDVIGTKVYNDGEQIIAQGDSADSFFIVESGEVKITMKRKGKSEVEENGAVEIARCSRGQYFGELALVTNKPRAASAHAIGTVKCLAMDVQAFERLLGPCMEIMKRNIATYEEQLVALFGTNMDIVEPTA
# SIRT5 inh: sirtuin-5 (human) deacylase inhibition | 1.1% of 330,000 active | inhibition, % at 15 µM | Purified SirT5, succinyl-peptide AMC, trypsin-coupled fluorescence | AID 652115; in the data active = inhibition above about 15%
# PKA-R1A act: activators of PKA-R1A complex. PKA-R1A dissociation, Cy5-IP20 fluorescence polarization; scaled: DMSO 0%, 113 µM cGMP 100%. activation, % at 11.4 µM. 0.083% of 340,000 active. AID 504707;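 active = percent activation above the mean of all tested compounds plus 3 SD, cut at about 19% in these data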;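 note: higher means more PKAc released from R1A so a rise in polarization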
# S100A4 inh HTS: blocks human S100A4 binding to myosin IIA peptide; P26447; S100A4/TAMRA-MyoIIA peptide fluorescence polarization; 0.14% of 360,000 active; inhibition, % at 10.7 µM; AID 652163;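 active = mean inhibition of at least 70% across replicates, with every replicate also reaching that level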
# Target sequence (P26447 whole entry, looked up): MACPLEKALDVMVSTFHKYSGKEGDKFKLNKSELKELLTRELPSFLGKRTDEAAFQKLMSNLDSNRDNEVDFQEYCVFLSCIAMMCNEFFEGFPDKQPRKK
#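 System – human S100A4 monomer protein, biochemical binding assay · Buffer or medium – Calcium-containing HEPES buffer, pH 7.2 · Timing – 5 min between mix addition and reading · Also added – TAMRA-labelled myosin IIA heavy-chain peptide probe, 5 nM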
# * hit, by the source's call; . = no result shown.
SMILES,CRFBP-R2 block,PKA-R2B act,SIRT5 inh,PKA-R1A act,S100A4 inh HTS
CCC(=O)NC(c1cccs1)c1cc([N+](=O)[O-])c2cccnc2c1O (stereo not drawn),28.8,-10.6,23.7*,-2.8,3.7
Cc1ccc(O)c(C(CC(=O)NC(C)C)c2ccccc2)c1 (stereo not drawn),-19.7,-1.7,.,5.9,-0.3
C[C@@H]1CN([C@@H](C)CO)C(=O)c2cc(NC(=O)NC3CCCCC3)ccc2O[C@H]1CN(C)C(=O)Nc1ccccc1,.,.,4.4,.,-10.7
COc1ccc(CC(=O)Nc2ccc(C(=O)NCC(C)C)cc2)cc1,-18.2,2.2,18.1*,0.0,22.2
O=C(N[C@H]1C=C[C@@H](CC(=O)N2CCOCC2)O[C@@H]1CO)c1ccc2c(c1)OCO2,.,.,-1.2,.,0.1
CC12CCC(C/C1=N\OC(=O)c1c(F)cccc1F)C2(C)C (stereo not drawn),95.3*,4.5,-4.5,2.4,-26.8
O=C(c1[nH]c(C(F)(F)F)nc1-c1ccccc1)N1CCCN(Cc2ccc(F)cc2)CC1,.,.,28.6*,.,-2.5
Cc1cccc(/C=C2/S/C(=N/N=C3\CC4CCC3(C)C4(C)C)NC2=O)c1 (stereo not drawn),50.1*,0.5,.,-12.7,.
C[C@H]1CCCCO[C@@H](CN(C)Cc2ccncc2)[C@@H](C)CN([C@@H](C)CO)C(=O)c2cc(NC(=O)Nc3ccc4c(c3)OCO4)ccc2O1,.,.,-0.8,.,5.6
CCN1C(=O)C(=O)N(Cc2ccc(OC)c(F)c2)C1=O,84.2*,-1.2,-1.6,-4.2,-2.1
C[C@H]1CCCCO[C@H](CN(C)Cc2ccc(Cl)c(Cl)c2)[C@@H](C)CN([C@@H](C)CO)C(=O)c2cc(NS(=O)(=O)c3ccc(F)cc3)ccc2O1,.,.,15.0*,.,-0.1
C[C@@H]1CN([C@H](C)CO)C(=O)Cc2cc(NC(=O)Nc3ccc4c(c3)OCO4)ccc2O[C@H]1CN(C)CC1CCCCC1,.,.,17.5*,.,6.6
CCCc1ccc(C(=O)NC(=O)c2ccccc2O)cc1,26.7,-2.1,-2.6,-11.6,1.8
COc1cc2c(cc1OC)-c1cc(Nc3ccc(C(=O)O)cc3)nc(=O)n1CC2,117.3*,-8.2,14.4,1.4,-0.3
Cc1ccc(F)cc1S(=O)(=O)N[C@@H]1CCN(Cc2ccc3[nH]ccc3c2)C1,.,.,-1.0,.,51.9
CC(C)NC(=O)N(C)C[C@H]1Oc2ccc(NS(C)(=O)=O)cc2CC(=O)N([C@H](C)CO)C[C@H]1C,.,.,-2.6,.,-0.5
COCC(=O)N1CC[C@@H]2[C@H]1c1cc(C#Cc3ccccc3)ccc1N[C@@H]2CO,.,.,.,.,-1.7
Cc1ccc(S(=O)(=O)Nc2ccc3c(c2)C(=O)N([C@@H](C)CO)C[C@@H](C)[C@@H](CN(C)C(=O)Nc2ccc4c(c2)OCO4)OCCCC[C@@H](C)O3)cc1,.,.,13.0,.,2.9
COc1ccc2nc(N=NC3=C(O)CC(C)(C)CC3=O)sc2c1,50.5*,8.6,0.0,0.7,-15.5
COc1ccc(S(=O)(=O)N(C)C[C@@H]2OCCCC[C@H](C)Oc3ccc(NS(=O)(=O)c4ccccc4)cc3C(=O)N([C@@H](C)CO)C[C@@H]2C)cc1,.,.,6.0,.,0.6
CCCCS(=O)(=O)N1CCCC(C(=O)NCCc2ccccc2)C1 (stereo not drawn),1.1,-13.0,-4.8,-9.6,-7.8
CC(C)=C1C2CCC1C(C(=O)Nc1sc(C)c(-c3ccc(C(C)C)cc3)c1C(N)=O)C2C(=O)O (stereo not drawn),108.6*,-8.0,-5.2,-6.8,4.3
O=C(O)c1ccc(NC(=O)c2cccc(C(=O)Nc3ccc(C(=O)O)cc3)c2)cc1,7.8,2.6,33.1*,-4.9,0.6
COc1ccc(Nc2cc3n(c(=O)n2)CCc2cc(OC)c(OC)cc2-3)cc1,32.4,-8.3,-0.2,-12.3,0.8
COc1ccc(NS(=O)(=O)c2c(C)n(C)c(=O)n(C)c2=O)cc1OC,81.7*,-6.9,-6.8,2.8,1.1
SMILES,CRFBP-R2 block,PKA-R2B act,SIRT5 inh,PKA-R1A act,S100A4 inh HTS
CC(C)C#Cc1cnc2c(c1)C(=O)N([C@@H](C)CO)C[C@H](C)[C@@H](CN(C)C(=O)c1ccccc1)O2,.,.,1.0,.,-40.1
C[C@H]1CN([C@@H](C)CO)C(=O)c2cc(C#Cc3ccncc3)cnc2O[C@@H]1CN(C)CC1CCOCC1,.,.,4.5,.,-4.5
COc1ccc(NC(=O)N(C)C[C@H]2Oc3ccc(NC(=O)C4CCCCC4)cc3CC(=O)N([C@@H](C)CO)C[C@H]2C)cc1,.,.,-3.2,.,-46.6
Cc1ccc(NC(=O)CC2SC(=O)N(c3ccccc3)C2=O)cc1 (stereo not drawn),89.2*,2.9,-1.7,1.2,-2.5
Cc1cc(=O)[nH]c(N/N=C/c2c(C)nn(-c3ccccc3)c2Cl)n1,-19.9,0.3,15.9*,3.2,-2.8
O=C(OC1CCOC1=O)c1cc(Cl)ccc1[N+](=O)[O-] (stereo not drawn),23.5,-5.9,97.9*,-11.8,2.0
C[C@@H]1CN([C@@H](C)CO)C(=O)Cc2cc(NS(=O)(=O)c3ccccc3)ccc2O[C@H]1CN(C)CC1CCCCC1,.,.,19.0*,.,54.4
CCCc1cn(CC[C@@H]2CC[C@@H](NC(=O)CCN3CCCCC3)[C@@H](CO)O2)nn1,.,.,4.3,.,12.9
CC(C)NC(=O)Nc1ccc2c(c1)C(=O)N([C@@H](C)CO)C[C@H](C)[C@H](CN(C)C(=O)NC(C)C)OCCCC[C@@H](C)O2,.,.,24.3*,.,15.3
O=C(O)c1cc(-c2ccccc2)n(-c2ccccc2)n1,2.7,-10.6,.,-9.5,.
COc1cccc(CN2CC3(CN(CC4CC4)C3)c3c([nH]c4cc(OC)ccc34)[C@H]2CO)c1,.,.,-3.5,.,4.7
CCCCCCn1cc(CN2CC(N3CCSCC3)CS2(=O)=O)nn1 (stereo not drawn),.,.,17.4*,.,-1.0
O=C1C(Cl)=C(Nc2ccc3cn[nH]c3c2)C(=O)c2ccccc21,95.1*,-10.9,-2.4,-11.3,1.5
C[C@H]1CN([C@@H](C)CO)C(=O)c2cc(C#CCN(C)C)cnc2O[C@H]1CN(C)S(=O)(=O)c1ccccc1,.,.,63.3*,.,-20.5
CNC(=O)C[C@@H]1CC[C@H]2[C@@H](COc3ccc(NC(=O)c4cccc(F)c4)cc3C(=O)N2C)O1,.,.,-2.1,.,3.1
O=C(c1cc(COc2ccc(F)cc2Cl)on1)N1CC[C@@H]2CCCC[C@H]2C1,0.9,0.6,33.7*,-7.7,2.7
O=S1(=O)CC(N2CCC(c3ccccc3)CC2)CN1Cc1ccccc1 (stereo not drawn),.,.,37.2*,.,-10.8
Cc1noc(C)c1NC(=O)N(C)C[C@H]1Oc2ccc(NC(=O)c3ccncc3)cc2C(=O)N([C@@H](C)CO)C[C@@H]1C,.,.,3.1,.,1.6
COc1cccc(C(=O)Nc2ccc3c(c2)C(=O)N(C)[C@H]2CC[C@H](CC(=O)NCC4CC4)O[C@H]2CO3)c1,.,.,-5.4,.,-17.9
COc1ccc2c3c([nH]c2c1)[C@H](CO)N(C(=O)C1CCCC1)CC31CN(C)C1,.,.,.,.,-0.7
COC(=O)CC1SC(=O)NC1=Nc1ccc(O)cc1 (stereo not drawn),-20.4,-13.5,-1.2,7.0,-5.1
